Source: ChEMBL document CHEMBL4334482, “Cysteine Residue Containing Merocytochalasans and 17,18-seco-Aspochalasins from Aspergillus micronesiensis” (J Nat Prod, 2019)
Converted amounts (≈) assume the structure as drawn. The source made the active and inactive calls. The rule behind the calls is not given here.

Columns and labels:
HL-60 = experiment: Cytotoxicity against human HL60 cells assessed as reduction in cell viability by MTS assay; assay type: functional, cell-based
Method in brief: (§1)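 In vitro cytotoxicity was tested on a panel of five human cancer lines (HL60, A549, Hep3B, MCF-7, SW480), following an earlier published method. Values are reported as IC50 in μM.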

A549 = experiment: Cytotoxicity against human A549 cells assessed as reduction in cell viability by MTS assay; assay type: functional, cell-based; method in brief: as §1
Hep 3B2 = experiment: Cytotoxicity against human Hep3B cells assessed as reduction in cell viability by MTS assay; assay type: functional, cell-based; method in brief: as §1
MCF7 = experiment: Cytotoxicity against human MCF7 cells assessed as reduction in cell viability by MTS assay; assay type: functional, cell-based; method in brief: as §1
SW480 = experiment: Cytotoxicity against human SW480 cells assessed as reduction in cell viability by MTS assay; assay type: functional, cell-based; method in brief: as §1
Staphylococcus aureus [1] = experiment: Antibacterial activity against Staphylococcus aureus; assay type: functional
Staphylococcus aureus [2] = experiment: Antibacterial activity against methicillin-resistant Staphylococcus aureus; assay type: functional
Candida albicans = experiment: Antifungal activity against Candida albicans assessed as reduction in fungal growth incubated for 48 hrs by two fold serial dilution method; assay type: functional

SMILES | IC50 (HL-60) [µM] | IC50 (A549) [µM] | IC50 (Hep 3B2) [µM] | IC50 (MCF7) [µM] | IC50 (SW480) [µM] | MIC50 (Staphylococcus aureus [1]) [µg/mL] | MIC90 (Staphylococcus aureus [1]) [µg/mL] | MIC50 (Staphylococcus aureus [2]) [µg/mL] | MIC90 (Staphylococcus aureus [2]) [µg/mL] | MIC50 (Candida albicans) [µg/mL] | MIC90 (Candida albicans) [µg/mL] | Activity (HL-60) | Activity (A549) | Activity (Hep 3B2) | Activity (MCF7) | Activity (SW480)
COC(=O)[C@H](O)CS[C@@H]1CC(=O)[C@H](O)CC/C(C)=C/[C@H]2C=C(C)[C@@H](C)[C@H]3[C@H](CC(C)C)NC(=O)[C@]32C1=O | 3 | 16.7 | 8.2 | 17.1 | 13.6 | 14.5 (≈ 27.1 µM) | 27 (≈ 50.4 µM) | 10.6 (≈ 19.8 µM) | 14.7 (≈ 27.4 µM) | 94.7 (≈ 177 µM) | > 100 |  |  |  |  | 
COC(=O)CCC(=O)[C@@]12C(=O)N[C@@H](CC(C)C)[C@@H]1[C@H](C)C(C)=C[C@@H]2/C=C(\C)CCC(=O)O |  |  |  |  |  |  |  |  |  |  |  | inactive | inactive | inactive | inactive | inactive
COC(=O)CC/C(C)=C/[C@H]1C=C(C)[C@@H](C)[C@H]2[C@H](CC(C)C)NC(=O)[C@]21C(=O)CCC(=O)O |  |  |  |  |  |  |  |  |  |  |  | inactive | inactive | inactive | inactive | inactive
CC(=O)NCCS[C@@H]1CC(=O)[C@H](O)CC/C(C)=C/[C@H]2C=C(C)[C@@H](C)[C@H]3[C@H](CC(C)C)NC(=O)[C@]32C1=O | 9.3 | > 20 | 19.9 | 16.1 | 10.1 | 40.8 (≈ 78.7 µM) | 58.5 (≈ 113 µM) | 17.5 (≈ 33.7 µM) | 28.4 (≈ 54.8 µM) | 43.3 (≈ 83.5 µM) | 89.9 (≈ 173 µM) |  |  |  |  | 
